Data as given in ChEMBL document CHEMBL1944511, “Bakuchiol derivatives as novel and potent cytotoxic agents: a report” (Eur J Med Chem, 2012).

How the values were obtained:
[1] = system: MCF7; assay: Growth inhibition of human MCF7 cells at 50 uM after 48 hrs by sulpharhodamine B assay; type: functional; conditions: MCF7, 48 h, read-out: GI
Procedure, shortened: (§1)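 This is the SRB protein-stain assay on adherent cells in RPMI-1640/MEM with 10% FCS. Each compound in DMSO (vehicle <0.2%) was applied at a single fixed concentration for 48 h. Cells were fixed with TCA and stained with SRB, and the dye was solubilised in Tris and read at 570/620 nm. Percent growth inhibition is relative to vehicle-treated controls, reported as mean ± SD of three experiments run in triplicate.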

[2] = system: A549; assay: Growth inhibition of human A549 cells at 50 uM after 48 hrs by sulpharhodamine B assay; type: functional; conditions: A549, 48 h, read-out: GI; procedure, shortened: as §1
[3] = system: PC-3; assay: Growth inhibition of human PC3 cells at 50 uM after 48 hrs by sulpharhodamine B assay; type: functional; conditions: PC-3, 48 h, read-out: GI
Procedure, shortened: (§2)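 Cells grown in RPMI-1640/MEM with 10% FCS, penicillin/streptomycin, 37 °C, 5% CO2. Seeded in 96-well plates, allowed to adhere overnight, then exposed 48 h to analogs in DMSO (vehicle <0.2% in controls). TCA-fixed, stained with 0.4% SRB in 1% acetic acid, dye solubilized in 10 mM Tris base, OD 570 nm (ref 620 nm). Mean ± SD of three experiments run in triplicate.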

[4] = system: OVCAR-5; assay: Growth inhibition of human OVCAR5 cells at 50 uM after 48 hrs by sulpharhodamine B assay; type: functional; conditions: OVCAR-5, 48 h, read-out: GI; procedure, shortened: as §1
[5] = system: IMR-32; assay: Growth inhibition of human IMR32 cells at 50 uM after 48 hrs by sulpharhodamine B assay; type: functional; conditions: IMR-32, 48 h, read-out: GI; procedure, shortened: as §1
[6] = system: HeLa; assay: Growth inhibition of human HeLa cells at 50 uM after 48 hrs by sulpharhodamine B assay; type: functional; conditions: read-out: GI; procedure, shortened: as §1
[7] = system: THP-1; assay: Growth inhibition of human THP1 cells at 50 uM after 48 hrs by sulpharhodamine B assay; type: functional; conditions: THP-1, 48 h, read-out: GI; procedure, shortened: as §2
[8] = system: A549; assay: Growth inhibition of human A549 cells at 20 uM after 48 hrs by sulpharhodamine B assay; type: functional; conditions: A549, 48 h, read-out: GI; procedure, shortened: as §1
[9] = system: PC-3; assay: Growth inhibition of human PC3 cells at 20 uM after 48 hrs by sulpharhodamine B assay; type: functional; conditions: PC-3, 48 h, read-out: GI; procedure, shortened: as §1
[10] = system: IMR-32; assay: Growth inhibition of human IMR32 cells at 20 uM after 48 hrs by sulpharhodamine B assay; type: functional; conditions: IMR-32, 48 h, read-out: GI; procedure, shortened: as §1
[11] = system: THP-1; assay: Growth inhibition of human THP1 cells at 20 uM after 48 hrs by sulpharhodamine B assay; type: functional; conditions: THP-1, 48 h, read-out: GI; procedure, shortened: as §2
[12] = system: MCF7; assay: Growth inhibition of human MCF7 cells at 30 uM after 48 hrs by sulpharhodamine B assay; type: functional; conditions: MCF7, 48 h, read-out: GI; procedure, shortened: as §1
[13] = system: A549; assay: Growth inhibition of human A549 cells at 30 uM after 48 hrs by sulpharhodamine B assay; type: functional; conditions: A549, 48 h, read-out: GI; procedure, shortened: as §1
[14] = system: PC-3; assay: Growth inhibition of human PC3 cells at 30 uM after 48 hrs by sulpharhodamine B assay; type: functional; conditions: PC-3, 48 h, read-out: GI; procedure, shortened: as §2
[15] = system: OVCAR-5; assay: Growth inhibition of human OVCAR5 cells at 30 uM after 48 hrs by sulpharhodamine B assay; type: functional; conditions: OVCAR-5, 48 h, read-out: GI; procedure, shortened: as §1
[16] = system: IMR-32; assay: Growth inhibition of human IMR32 cells at 30 uM after 48 hrs by sulpharhodamine B assay; type: functional; conditions: IMR-32, 48 h, read-out: GI; procedure, shortened: as §1
[17] = system: HeLa; assay: Growth inhibition of human HeLa cells at 30 uM after 48 hrs by sulpharhodamine B assay; type: functional; conditions: read-out: GI; procedure, shortened: as §1
[18] = system: THP-1; assay: Growth inhibition of human THP1 cells at 30 uM after 48 hrs by sulpharhodamine B assay; type: functional; conditions: THP-1, 48 h, read-out: GI; procedure, shortened: as §2
[19] = system: MCF7; assay: Growth inhibition of human MCF7 cells at 10 uM after 48 hrs by sulpharhodamine B assay; type: functional; conditions: MCF7, 48 h, read-out: GI; procedure, shortened: as §1
[20] = system: MCF7; assay: Growth inhibition of human MCF7 cells at 5 uM after 48 hrs by sulpharhodamine B assay; type: functional; conditions: MCF7, 48 h, read-out: GI; procedure, shortened: as §1
[21] = system: HEp-2; assay: Growth inhibition of human Hep2 cells at 50 uM after 48 hrs by sulpharhodamine B assay; type: functional; conditions: HEp-2, 48 h, read-out: GI; procedure, shortened: as §1
[22] = system: HEp-2; assay: Growth inhibition of human Hep2 cells at 30 uM after 48 hrs by sulpharhodamine B assay; type: functional; conditions: HEp-2, 48 h, read-out: GI; procedure, shortened: as §1
[23] = system: HEp-2; assay: Growth inhibition of human Hep2 cells at 20 uM after 48 hrs by sulpharhodamine B assay; type: functional; conditions: HEp-2, 48 h, read-out: GI; procedure, shortened: as §1
[24] = system: HEp-2; assay: Growth inhibition of human Hep2 cells at 10 uM after 48 hrs by sulpharhodamine B assay; type: functional; conditions: HEp-2, 48 h, read-out: GI; procedure, shortened: as §1
[25] = system: HEp-2; assay: Growth inhibition of human Hep2 cells at 5 uM after 48 hrs by sulpharhodamine B assay; type: functional; conditions: HEp-2, 48 h, read-out: GI; procedure, shortened: as §1
[26] = system: A549; assay: Growth inhibition of human A549 cells at 10 uM after 48 hrs by sulpharhodamine B assay; type: functional; conditions: A549, 48 h, read-out: GI; procedure, shortened: as §1
[27] = system: A549; assay: Growth inhibition of human A549 cells at 5 uM after 48 hrs by sulpharhodamine B assay; type: functional; conditions: A549, 48 h, read-out: GI; procedure, shortened: as §1
[28] = system: DU-145; assay: Growth inhibition of human DU145 cells at 20 uM after 48 hrs by sulpharhodamine B assay; type: functional; conditions: DU-145, 48 h, read-out: GI; procedure, shortened: as §1
[29] = system: DU-145; assay: Growth inhibition of human DU145 cells at 10 uM after 48 hrs by sulpharhodamine B assay; type: functional; conditions: DU-145, 48 h, read-out: GI; procedure, shortened: as §1
[30] = system: DU-145; assay: Growth inhibition of human DU145 cells at 5 uM after 48 hrs by sulpharhodamine B assay; type: functional; conditions: DU-145, 48 h, read-out: GI; procedure, shortened: as §1
[31] = system: THP-1; assay: Growth inhibition of human THP1 cells at 10 uM after 48 hrs by sulpharhodamine B assay; type: functional; conditions: THP-1, 48 h, read-out: GI; procedure, shortened: as §2
[32] = system: THP-1; assay: Growth inhibition of human THP1 cells at 5 uM after 48 hrs by sulpharhodamine B assay; type: functional; conditions: THP-1, 48 h, read-out: GI; procedure, shortened: as §2
[33] = system: PC-3; assay: Growth inhibition of human PC3 cells at 10 uM after 48 hrs by sulpharhodamine B assay; type: functional; conditions: PC-3, 48 h, read-out: GI; procedure, shortened: as §1
[34] = system: PC-3; assay: Growth inhibition of human PC3 cells at 5 uM after 48 hrs by sulpharhodamine B assay; type: functional; conditions: PC-3, 48 h, read-out: GI; procedure, shortened: as §2
[35] = system: IMR-32; assay: Growth inhibition of human IMR32 cells at 10 uM after 48 hrs by sulpharhodamine B assay; type: functional; conditions: IMR-32, 48 h, read-out: GI; procedure, shortened: as §1
[36] = system: IMR-32; assay: Growth inhibition of human IMR32 cells at 5 uM after 48 hrs by sulpharhodamine B assay; type: functional; conditions: IMR-32, 48 h, read-out: GI; procedure, shortened: as §1
[37] = system: HCT-15; assay: Growth inhibition of human HCT15 cells at 20 uM after 48 hrs by sulpharhodamine B assay; type: functional; conditions: HCT-15, 48 h, read-out: GI; procedure, shortened: as §1
[38] = system: HCT-15; assay: Growth inhibition of human HCT15 cells at 10 uM after 48 hrs by sulpharhodamine B assay; type: functional; conditions: HCT-15, 48 h, read-out: GI; procedure, shortened: as §1
[39] = system: HCT-15; assay: Growth inhibition of human HCT15 cells at 5 uM after 48 hrs by sulpharhodamine B assay; type: functional; conditions: HCT-15, 48 h, read-out: GI; procedure, shortened: as §1
[40] = system: THP-1; assay: Cytotoxicity against human THP1 cells after 48 hrs by sulpharhodamine B assay; type: functional, cell-based; conditions: THP-1, 48 h
Procedure, shortened: (§3)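 Cells were grown in RPMI-1640/MEM with 10% FCS and penicillin/streptomycin at 37 °C under 5% CO2, then seeded and left to adhere overnight. Analogs in DMSO (vehicle <0.2%) were added at several concentrations for 48 h. Cells were fixed with cold 50% TCA, stained with 0.4% SRB in 1% acetic acid, solubilised in 10 mM Tris, and read at OD 570/620 nm. IC50 came from non-linear regression.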

[41] = system: DU-145; assay: Cytotoxicity against human DU145 cells after 48 hrs by sulpharhodamine B assay; type: functional, cell-based; conditions: DU-145, 48 h; procedure, shortened: as §3
[42] = system: PC-3; assay: Cytotoxicity against human PC3 cells after 48 hrs by sulpharhodamine B assay; type: functional, cell-based; conditions: PC-3, 48 h; procedure, shortened: as §3
[43] = system: HEp-2; assay: Cytotoxicity against human Hep2 cells after 48 hrs by sulpharhodamine B assay; type: functional, cell-based; conditions: HEp-2, 48 h; procedure, shortened: as §3
[44] = system: MCF7; assay: Cytotoxicity against human MCF7 cells after 48 hrs by sulpharhodamine B assay; type: functional, cell-based; conditions: MCF7, 48 h; procedure, shortened: as §3
[45] = system: A549; assay: Cytotoxicity against human A549 cells after 48 hrs by sulpharhodamine B assay; type: functional, cell-based; conditions: A549, 48 h; procedure, shortened: as §3
[46] = system: SF-295; assay: Cytotoxicity against human SF295 cells after 48 hrs by sulpharhodamine B assay; type: functional, cell-based; conditions: SF-295, 48 h; procedure, shortened: as §3
[47] = system: HCT-15; assay: Cytotoxicity against human HCT15 cells after 48 hrs by sulpharhodamine B assay; type: functional, cell-based; conditions: HCT-15, 48 h; procedure, shortened: as §3
[48] = system: MCF7; assay: Growth inhibition of human MCF7 cells at 20 uM after 48 hrs by sulpharhodamine B assay; type: functional; conditions: MCF7, 48 h, read-out: GI; procedure, shortened: as §1

C=C[C@@](C)(/C=C/c1ccc(OC(C)=O)cc1)CCC=C(C)C [ACETYLBAKUCHIOL]
inhibition of growth at 50 µM [1]: 75%
inhibition of growth at 50 µM [2]: 72%
inhibition of growth at 50 µM [3]: 67%
inhibition of growth at 50 µM [4]: 71%
inhibition of growth at 50 µM [5]: 71%
inhibition of growth at 50 µM [6]: 63%
inhibition of growth at 50 µM [7]: 81%
inhibition of growth at 20 µM [8]: 1%
inhibition of growth at 20 µM [9]: 45%
inhibition of growth at 20 µM [10]: 48%
inhibition of growth at 20 µM [11]: 50%
inhibition of growth at 30 µM [12]: 56%
inhibition of growth at 30 µM [13]: 60%
inhibition of growth at 30 µM [14]: 60%
inhibition of growth at 30 µM [15]: 62%
inhibition of growth at 30 µM [16]: 59%
inhibition of growth at 30 µM [17]: 45%
inhibition of growth at 30 µM [18]: 63%
inhibition of growth at 10 µM [19]: 31%
inhibition of growth at 5 µM [20]: 15%
inhibition of growth at 50 µM [21]: 52%
inhibition of growth at 30 µM [22]: 51%
inhibition of growth at 20 µM [23]: 46%
inhibition of growth at 10 µM [24]: 30%
inhibition of growth at 5 µM [25]: 14%
inhibition of growth at 10 µM [26]: 22%
inhibition of growth at 5 µM [27]: 13%
inhibition of growth at 20 µM [28]: 42%
inhibition of growth at 10 µM [29]: 29%
inhibition of growth at 5 µM [30]: 19%
inhibition of growth at 10 µM [31]: 44%
inhibition of growth at 5 µM [32]: 34%
inhibition of growth at 10 µM [33]: 32%
inhibition of growth at 5 µM [34]: 21%
inhibition of growth at 10 µM [35]: 34%
inhibition of growth at 5 µM [36]: 27%
inhibition of growth at 20 µM [37]: 57%
inhibition of growth at 10 µM [38]: 46%
inhibition of growth at 5 µM [39]: 31%
IC50 [40]: 18 µM
IC50 [41]: 26 µM
IC50 [42]: 23 µM
IC50 [43]: 20 µM
IC50 [44]: 25 µM
IC50 [45]: 40 µM
IC50 [46]: 8 µM
IC50 [47]: 11 µM
inhibition of growth at 20 µM [48]: 44%
